The source made the active and inactive calls. No cut-off for these calls is given here.
Experiments:
Plasmodium falciparum = assay: Antimalarial activity against Plasmodium falciparum 3D7 asexual cultures grown under 5% haematocrit assessed as decrease in parasite DNA level by flow cytometry; assay type: functional, organism-based
[1] = molecular target: T1, Ribosyldihydronicotinamide dehydrogenase [quinone] (Homo sapiens) (UniProt P16083); assay: Inhibition of recombinant human NQO2 assessed as change in rate of decolouration of DCPIP at 10 uM measured over 1 min by spectrophotometric method
T1 sequence (whole entry): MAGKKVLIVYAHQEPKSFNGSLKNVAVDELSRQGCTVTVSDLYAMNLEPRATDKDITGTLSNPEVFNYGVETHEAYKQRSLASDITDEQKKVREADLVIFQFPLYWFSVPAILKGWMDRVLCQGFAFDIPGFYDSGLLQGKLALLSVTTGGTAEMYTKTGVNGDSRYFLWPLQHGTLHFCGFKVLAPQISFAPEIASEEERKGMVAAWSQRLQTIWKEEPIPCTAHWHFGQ
Outline: (§1)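 The NQO2 enzymatic activity was followed spectrophotometrically as the decolouration of the blue redox dye 2,6-dichlorophenolindophenol (DCPIP) at pH 7.4.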

[2] = molecular target: T2, Ribosyldihydronicotinamide dehydrogenase [quinone] (Homo sapiens, UniProt P16083); assay: Inhibition of recombinant human NQO2 assessed as change in rate of decolouration of DCPIP measured over 1 min by spectrophotometric method; outline: as §1
T2 sequence (P16083 whole entry): T1 sequence (whole entry)

| SMILES | IC50 (Plasmodium falciparum) [µM] | inhibition [1] | IC50 [2] [µM] |
| --- | --- | --- | --- |
| CC(=N)Nc1ccc(-c2ccc(-c3ccccc3)o2)cc1 | 0.77 | inactive |  |
| CC(=O)Nc1ccc(-c2ccc(-c3ccccc3)o2)cc1 |  | inactive |  |
| CC(=O)Nc1cccc(-c2ccc(-c3ccccc3)o2)c1 |  |  | 1.14 |
| CC(=O)Nc1cccc(-c2ccc(-c3ccccc3)s2)c1 |  |  | 2 |
| N=C(N)c1ccc(-c2ccc(-c3ccccc3)o2)cc1 | 1.5 |  |  |
| Cc1oc(-c2ccc(C(=N)N)cc2)cc1-c1ccccc1 |  | inactive |  |
| N=C(N)c1ccc(-c2ccc(-c3ccccc3)s2)cc1 | 18.9 |  | 0.773 |
| CC(=N)Nc1ccc(-c2ccc(-c3ccccc3)s2)cc1 | 0.97 | inactive |  |
| N=C(NO)c1ccc(-c2ccc(-c3ccccc3)o2)cc1 |  | inactive |  |
| Cn1cc(-c2ccccc2)nc1-c1ccc(C(=N)N)cc1 |  | inactive |  |
| N=C(N)c1ccc(-c2nc(-c3ccccc3)c[nH]2)cc1 | 5.3 |  | 1.11 |
| COC(=N)c1ccc(-c2ccc(-c3ccccc3)o2)cc1 |  | inactive |  |
| N=C(N)c1ccc(-c2ccc(-c3ccc(C(=N)N)cc3)o2)cc1 [FURAMIDINE] | 0.0005 |  |  |

Reference: ChEMBL document CHEMBL4219166, “Evaluation of analogues of furan-amidines as inhibitors of NQO2” (Bioorg Med Chem Lett, 2018)
